The test system of one data set is BGC-823. Nature of the data set: Anticancer activity against human BGC823 cells after 72 hrs by MTT assay. Format: functional, cell-based. The settings on record: BGC-823, 72 h. The gist of the method:
(§1)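 Cells seeded at 3000/well and grown 24 h: A549 in F12-K, BGC-823, KB and BEL-7402 in RPMI 1640, all with 10% FBS at 37 °C in 5% CO2. Drug added at 10 concentrations from 4×10^-4 to 1×10^-7 M and incubated 72 h. MTT added for 4 h at 37 °C, then SDS/isobutanol/HCl lysis overnight. A570 read. IC50 from three independent tests.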
On the technique in general: Formazan colour is commonly taken as a measure of viable cells.

The subject of a further data set is Bel-7402. Description: Anticancer activity against human Bel7402 cells after 72 hrs by MTT assay. Format: functional, cell-based. The settings on record: Bel-7402, 72 h. In a few lines: as §1
Another data set relates to KB. Description: Anticancer activity against human KB cells after 72 hrs by MTT assay. Type of data set: functional, cell-based. In a few lines:
as §1

Data set [1] deals with A549. Nature of the data set: Anticancer activity against human A549 cells after 72 hrs by MTT assay. Type of data set: functional, cell-based. The settings on record: A549, 72 h. The gist of the method:
as §1

Data set [2] in a line: Toxicity in intragastrically administered Kunming mouse after 14 days. Type of data set: organism-based. The settings on record: in vivo, po.
Data set [3] relates to A549. Description: Induction of apoptosis in human A549 cells assessed as late apoptotic cells at 30 uM after 48 hrs by annexin-V/propidium iodide based FACS analysis. Type of data set: functional. The gist of the method: (§2)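 A549 cells grown in F12-K with 10% FBS at 37 °C under 5% CO2. Exposed for 24 or 48 h to 0, 10, 15 or 30 μM, then trypsinized, pelleted and stained with Annexin V-FITC/PI for flow cytometry. Late apoptotic cells taken as the Q2 quadrant.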
A general note: Flow cytometry measures light scatter and fluorescence of single cells or particles in a stream.

For data set [4], the system named is A549. Nature of the data set: Induction of apoptosis in human A549 cells assessed as late apoptotic cells at 10 uM after 48 hrs by annexin-V/propidium iodide based FACS analysis. Format: functional. In a few lines: as §2
Data set [5] relates to A549. Description: Induction of apoptosis in human A549 cells assessed as early apoptotic cells at 10 uM after 24 hrs by annexin-V/propidium iodide based FACS analysis. Format: functional. In a few lines: (§3)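 A549 cells (F12-K, 10% FBS, 37 °C, 5% CO2) treated at 0, 10, 15 or 30 μM for 24 or 48 h, then trypsinized and resuspended in PBS. Stained with Annexin V-FITC/PI kit and analysed by flow cytometry. Early apoptotic cells counted in the Q4 quadrant.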

For data set [6], the system named is A549. Description: Induction of apoptosis in human A549 cells assessed as early apoptotic cells at 30 uM after 24 hrs by annexin-V/propidium iodide based FACS analysis. Type of data set: functional. In a few lines: as §3
Data set [7] has as its system A549. Description: Induction of apoptosis in human A549 cells assessed as early apoptotic cells at 30 uM after 48 hrs by annexin-V/propidium iodide based FACS analysis. Format: functional. In a few lines: as §3
For data set [8], the system named is A549. Nature of the data set: Induction of apoptosis in human A549 cells assessed as late apoptotic cells at 10 uM after 24 hrs by annexin-V/propidium iodide based FACS analysis. Type of data set: functional. The gist of the method: as §2
The test system of data set [9] is A549. Nature of the data set: Induction of apoptosis in human A549 cells assessed as early apoptotic cells at 10 uM after 48 hrs by annexin-V/propidium iodide based FACS analysis. Type of data set: functional. In a few lines:
as §3

The subject of data set [10] is A549. Description: Induction of apoptosis in human A549 cells assessed as late apoptotic cells at 30 uM after 24 hrs by annexin-V/propidium iodide based FACS analysis. Format: functional. In a few lines:
as §2

The test system of data set [11] is A549. Description: Induction of apoptosis in human A549 cells assessed as late apoptotic cells at 15 uM after 48 hrs by annexin-V/propidium iodide based FACS analysis. Type of data set: functional. The gist of the method:
as §2

The subject of data set [12] is A549. Description: Induction of apoptosis in human A549 cells assessed as early apoptotic cells at 15 uM after 48 hrs by annexin-V/propidium iodide based FACS analysis. Type of data set: functional. The gist of the method: as §3
Data set [13] has as its system A549. Nature of the data set: Induction of apoptosis in human A549 cells assessed as early apoptotic cells at 15 uM after 24 hrs by annexin-V/propidium iodide based FACS analysis. Format: functional. In a few lines: as §3
Data set [14] deals with A549. Nature of the data set: Induction of apoptosis in human A549 cells assessed as late apoptotic cells at 15 uM after 24 hrs by annexin-V/propidium iodide based FACS analysis. Type of data set: functional. In a few lines:
as §2

What is called IC50 is the concentration needed to halve the response being measured. Read a high IC50 as weaker potency in that assay. One may read the LD50 as the dose at which mortality reaches 50%. High values mean lower toxicity, low ones greater toxicity.

Each structure is given as a SMILES string.

As for `O=C(Nc1cccc(Br)c1)C(Cl)Cl`, the IC50 in the data set with BGC-823 was found to be 95.3 µM; with Bel-7402, 7.72 µM; in the data set on KB it was 8.18 µM; in the data set with A549 [1], 7.8 µM.
For `O=C(Nc1cccc(OC(F)(F)F)c1)C(Cl)Cl`, in that order: 142 µM, 10.3 µM, 7.41 µM and 15.1 µM.
In the data set on A549 [1], `O=C(Nc1ccccc1NC(=O)C(Cl)Cl)C(Cl)Cl` yielded an IC50 of 131 µM.
On to `O=C(Nc1cccc([N+](=O)[O-])c1)C(Cl)Cl`, for which the IC50 came to 123 µM in the data set on BGC-823, 15.7 µM with Bel-7402, 44.7 µM in the data set with KB and 18 µM in the data set on A549 [1].
For `O=C(Nc1ccc([N+](=O)[O-])cc1)C(Cl)Cl`, in that order: 190 µM, 29.5 µM, 60.6 µM and 34.4 µM.
For the molecule `O=C(Nc1cc(Cl)ccc1Cl)C(Cl)Cl`, the IC50 with Bel-7402 worked out at 18.2 µM; in the data set on KB, 11.5 µM; in the data set with A549 [1] it was 12.4 µM.
Regarding `O=C(Nc1ccc(Br)cc1)C(Cl)Cl`, the figures for the IC50 in the data set on Bel-7402, with KB and in the data set on A549 [1] were 9.77 µM, 21.7 µM and 13.7 µM, respectively.
Regarding `O=C(Nc1ccc(I)cc1)C(Cl)Cl`, the IC50 in the data set on BGC-823 was 222 µM; in the data set on Bel-7402, 11.9 µM; in the data set with KB, 66.2 µM; in the data set on A549 [1] it was 12.5 µM.
For `O=C(Nc1ccccc1Br)C(Cl)Cl`, the figures for the IC50 in the data set with Bel-7402, in the data set with KB and in the data set with A549 [1] were 38.2 µM, 67.9 µM and 37 µM, respectively.
For the molecule `O=C([O-])C(Cl)Cl.[Na+]` [SODIUM DICHLOROACETATE], the IC50 came out at 1050 µM in the data set with BGC-823, 860 µM in the data set with Bel-7402, 1420 µM in the data set with KB and 1010 µM with A549 [1].
For `O=C(Nc1ccc(SC(F)(F)F)cc1)C(Cl)Cl`, the IC50 in the data set with BGC-823 is 203 µM; in the data set on Bel-7402, 3.61 µM; in the data set on KB, 2.08 µM; in the data set on A549 [1], 10.6 µM.
The molecule `O=C(Nc1cccc(Cl)c1)C(Cl)Cl` yielded an LD50 at 336 h in [2] of 4550 mg/kg. Moreover, the IC50 with Bel-7402 was determined as 44.5 µM; in the data set with A549 [1], 14.8 µM.
With `O=C(Nc1ccc(F)cc1)C(Cl)Cl`, half-maximal inhibition with A549 [1] (IC50) was put at 68.4 µM.
Regarding `O=C(Nc1cc(Cl)cc(Cl)c1)C(Cl)Cl`, the IC50 came to 60.1 µM with BGC-823, 4.65 µM with Bel-7402, 4.53 µM with KB and 4.4 µM in the data set on A549 [1].
In turn, `O=C(Nc1ccccc1F)C(Cl)Cl` registered an IC50 with A549 [1] of 87.5 µM.
`O=C(Nc1ccccc1Cl)C(Cl)Cl`: half-maximal inhibition in the data set with A549 [1] (IC50) was put at 50.1 µM.
For `O=C(Nc1cccc(C(F)(F)F)c1)C(Cl)Cl`, the IC50 was 143 µM in the data set with BGC-823, 5.97 µM in the data set on Bel-7402, 8.86 µM with KB and 12.2 µM in the data set on A549 [1].
Consider `O=C(Nc1cccc(S(=O)(=O)c2cccc(NC(=O)C(Cl)Cl)c2)c1)C(Cl)Cl`, for which the IC50 in the data set on BGC-823 worked out at 198 µM; with Bel-7402 it was 15.9 µM; in the data set on KB, 24 µM; with A549 [1], 5.89 µM.
The corresponding values for `O=C(Nc1cccc(SC(F)(F)F)c1)C(Cl)Cl` are 123 µM, 6.54 µM, 4.84 µM and 14.1 µM.
Take `COc1ccc(NC(=O)C(Cl)Cl)cc1`: the concentration for half-maximal inhibition (IC50) in the data set with Bel-7402 worked out at 192 µM; in the data set with KB, 278 µM; in the data set with A549 [1], 80.9 µM.
As to `O=C(Nc1ccc(Cl)c(Cl)c1)C(Cl)Cl`, the IC50 stood at 177 µM in the data set with BGC-823, 7.37 µM with Bel-7402, 7.05 µM with KB and 5.09 µM in the data set on A549 [1].
For the molecule `O=C(Nc1cccc(Cl)c1Cl)C(Cl)Cl`, the IC50 in the data set with Bel-7402 came to 180 µM; in the data set with KB, 217 µM.
In the case of `O=C(Nc1cccc(I)c1)C(Cl)Cl`, the Activity with A549 [3] worked out at 35.6%; in the data set with A549 [4], 17.6%; with A549 [5] it was 10.8%; in the data set on A549 [6] it was 15.2%; in the data set with A549 [7], 10.6%; in the data set with A549 [8], 8.6%. In addition, the Activity with A549 [9] is listed as 7.8%; in the data set with A549 [10] it was 20.3%; with A549 [11], 22.6%; in the data set with A549 [12], 8.7%; with A549 [13], 9.2%; in the data set with A549 [14], 19.3%. Further, the IC50 in the data set on BGC-823 is 58.8 µM; with Bel-7402 it was 5.39 µM; in the data set on KB it was 5.25 µM; in the data set with A549 [1], 4.76 µM. The molecule also registered an LD50 at 336 h in [2] of 1120 mg/kg.
In the data set with A549 [1], `O=C(Nc1ccccc1)C(Cl)Cl` had an IC50 of 130 µM.
Turning to `C#Cc1cccc(NC(=O)C(Cl)Cl)c1`, the IC50 in the data set on BGC-823 amounted to 172 µM; in the data set on Bel-7402, 4.74 µM; in the data set with KB, 6.26 µM; in the data set with A549 [1] it was 11.2 µM.
For `O=C(Nc1ccc(S(=O)(=O)C(F)(F)F)cc1)C(Cl)Cl`, in that order: 146 µM, 72.8 µM, 9.71 µM and 8.5 µM.
As to `O=C(Nc1cccc(S(=O)(=O)C(F)(F)F)c1)C(Cl)Cl`, the IC50 amounted to 64 µM in the data set on BGC-823, 9.01 µM with Bel-7402, 20.6 µM with KB and 6.53 µM in the data set on A549 [1].
Regarding `COc1cccc(NC(=O)C(Cl)Cl)c1`, the IC50 in the data set with BGC-823 was 179 µM; with Bel-7402 it was 54.8 µM; in the data set on KB, 57.7 µM; with A549 [1], 25.8 µM.
As for `O=C(Nc1ccc(Cl)cc1)C(Cl)Cl`, the results for the IC50 in the data set with Bel-7402, in the data set on KB and in the data set on A549 [1] were 49.6 µM, 60.8 µM and 20.4 µM, respectively.
Turning to `Cc1ccc(NC(=O)C(Cl)Cl)cc1`, inhibition in the data set with A549 [1] was half-maximal at 48.9 µM (IC50).
As for `N#Cc1cccc(NC(=O)C(Cl)Cl)c1`, the IC50 is 48.4 µM in the data set with Bel-7402, 60.9 µM with KB and 66.5 µM in the data set on A549 [1].
For `Cc1cccc(NC(=O)C(Cl)Cl)c1`, inhibition with A549 [1] was half-maximal at 41.1 µM (IC50).
Turning to `O=C(Nc1ccccc1[N+](=O)[O-])C(Cl)Cl`, the IC50 was 194 µM with Bel-7402, 253 µM with KB and 198 µM with A549 [1].

The values are drawn from ChEMBL document CHEMBL1240483, “Novel N-phenyl dichloroacetamide derivatives as anticancer reagents: design, synthesis and biological evaluation” (Eur J Med Chem, 2010).
